Results on 11 molecules are retold here after ChEMBL document CHEMBL2093137, “WHO-TDR NTD Screening”.

In brackets after ≈: the same amount, converted by molar mass.

Data set [1] is described as follows: WHO-TDR: Cytotoxicity. The class given is toxicity, cell-based. The conditions noted are these: human, MRC5 cells.
The test system of another data set is Plasmodium falciparum K1. In words: WHO-TDR: Malaria. The class given is functional, organism-based, Homo sapiens. The conditions noted are these: Erythrocyte. Put shortly: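 Previously published standard procedures, including a reference drug as positive control, were used to screen whole Plasmodium falciparum K1 parasites inside human red blood cells. IC50 is the measure of antiplasmodial potency. The compounds were a 10,000-member diverse Life Chemicals library.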

Another data set deals with Trypanosoma cruzi. Description: WHO-TDR: Chagas disease. The class given is functional, organism-based, Homo sapiens. The following applies: MRC5. In outline:
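Following previously published standard procedures, with a reference drug as positive control, a whole-organism assay was run on Trypanosoma cruzi Tulahuen CL2 beta-galactosidase strain amastigotes inside MRC-5SV2 human lung fibroblast host cells. The 10,000 compounds tested formed a diverse Life Chemicals library filtered for drug-likeness and reactive groups. Results are expressed as IC50 for antiparasitic potency.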

In data set [2] the test system is Trypanosoma brucei brucei. In words: WHO-TDR: Human African Trypanosomiasis (HAT). The class given is functional, organism-based. The following applies: Squib-427. In outline:
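In this whole-organism screen, the target was the bloodstream form of Trypanosoma brucei, strain Squib 427. A diverse set of 10,000 compounds from Life Chemicals, previously filtered for drug-likeness and reactive groups, was assayed by standard published procedures using reference drugs as positive controls. Each value is an IC50 for antiparasitic potency.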

The next data set deals with Leishmania infantum. Description: WHO-TDR: Leishmaniasis. The following applies: Macrophage. Type of data set: functional, organism-based, Mus musculus. Put shortly:
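Intracellular amastigotes of Leishmania infantum MHOM/MA(BE)/67, hosted in murine peritoneal macrophages, were exposed to compounds from a 10,000-member diverse library supplied by Life Chemicals. The library had been filtered for drug-likeness and reactive groups. The reported IC50 expresses antiparasitic potency.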

The next data set concerns Schistosoma mansoni. Description: WHO-TDR: Schistosomiasis. The class given is functional. Details: concentration or dose not given beside the values. In outline:
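Whole-organism screen of a 10,000-compound diverse library from Life Chemicals, filtered for drug-likeness and reactive groups, against larval and/or adult worms of Schistosoma mansoni Puerto Rican strain. The assay followed previously published standard procedures, with a reference drug as positive control. Activity is reported as percent inhibition and as IC50.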

Another data set deals with Onchocerca lienalis. Description: WHO-TDR: Onchocerciasis. Type of data set: functional. Details: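 at 12.5 µM on microfilariae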. Put shortly: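 Whole-organism screen of a 10,000-compound diverse library from Life Chemicals, filtered for drug-likeness and reactive groups, against microfilariae of Onchocerca ochengi or Onchocerca lienalis, used as animal-pathogen stand-ins for the human parasite. The assay followed previously published standard procedures, with reference drugs as positive controls. Activity is reported as percent inhibition and as IC50.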

Another data set concerns Brugia malayi. In words: WHO-TDR: Lymphatic Filariasis. Type of data set: functional. Further details: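 tested at 10 µM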. Put shortly:
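Whole-organism screen of a 10,000-compound diverse library from Life Chemicals, filtered for drug-likeness and reactive groups, against Brugia malayi microfilariae. The assay followed previously published standard procedures, with reference drugs as positive controls. Activity is reported as percent inhibition and as IC50.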

Take `COc1ccc(C)c2sc(N(CCCN(C)C)C(=O)c3ccccc3SC)nc12`: the IC50 was found to be 4.42 µg/mL (≈ 10.3 µM) in data set [1]; 0.506 µg/mL (≈ 1.18 µM) in the data set on Plasmodium falciparum K1; 5.29 µg/mL (≈ 12.3 µM) in the data set on Trypanosoma cruzi; 0.432 µg/mL (≈ 1.01 µM) in data set [2]; 4.53 µg/mL (≈ 10.5 µM) in the data set with Leishmania infantum. Further, the figures for the “% Inhibition” value in the data set with Schistosoma mansoni, in the data set with Onchocerca lienalis and in the data set on Brugia malayi were 0%, 13.3% and 0%, respectively.

`CC(=O)c1cccc(Nc2nc(Nc3ccc(F)c(Cl)c3)nc(N3CCOCC3)n2)c1`: the IC50 in data set [1] was 5.32 µg/mL (≈ 12 µM); in the data set on Plasmodium falciparum K1, 3.81 µg/mL (≈ 8.61 µM); with Trypanosoma cruzi, 0.465 µg/mL (≈ 1.05 µM); in data set [2], 0.643 µg/mL (≈ 1.45 µM); with Leishmania infantum, greater than 13.3 µg/mL. Also, the entries for the “% Inhibition” value in the data set with Schistosoma mansoni, in the data set with Onchocerca lienalis and in the data set with Brugia malayi were 25%, 0% and 0%, respectively.

As for `CN(Cc1ccco1)S(=O)(=O)c1ccc(C(=O)Nc2nnc(-c3ccccc3Cl)o2)cc1`, the IC50 was 0.807 µg/mL (≈ 1.71 µM) in data set [1]; greater than 14.2 µg/mL in the data set on Plasmodium falciparum K1; 0.465 µg/mL (≈ 0.983 µM) with Trypanosoma cruzi; 2.96 µg/mL (≈ 6.25 µM) in data set [2]; greater than 14.2 µg/mL in the data set with Leishmania infantum. Moreover, the “% Inhibition” value with Schistosoma mansoni, in the data set with Onchocerca lienalis and in the data set with Brugia malayi was 0% throughout.

In the case of `CS(=O)(=O)c1ccc(CC(=O)Nc2nc3c(s2)-c2cccc4cccc-3c24)cc1`, the 50% inhibitory concentration (IC50) in data set [1] turned out to be 0.688 µg/mL (≈ 1.64 µM); in the data set with Plasmodium falciparum K1, 7.42 µg/mL (≈ 17.6 µM); with Trypanosoma cruzi, 0.317 µg/mL (≈ 0.754 µM); in data set [2] it was 4.29 µg/mL (≈ 10.2 µM); in the data set on Leishmania infantum, 4.08 µg/mL (≈ 9.71 µM). The “% Inhibition” value in the data set with Schistosoma mansoni amounted to 0%; with Onchocerca lienalis, 11.35%; with Brugia malayi, 0%.

As to `O=C(Nc1nc(-c2ccccn2)cs1)C1CCN(S(=O)(=O)c2cccs2)CC1`, the half-maximal inhibitory concentration (IC50) was greater than 13 µg/mL in data set [1]; greater than 13 µg/mL in the data set on Plasmodium falciparum K1; 0.434 µg/mL (≈ 0.999 µM) with Trypanosoma cruzi; greater than 13 µg/mL in data set [2]; greater than 13 µg/mL with Leishmania infantum. Moreover, the “% Inhibition” value with Schistosoma mansoni is on record as 0%; in the data set with Onchocerca lienalis it was 9.31%; in the data set on Brugia malayi, 0%.

Turning to `Cc1nn(-c2ccccc2)c2ncc(C(=O)NCC3CCCO3)c(Cl)c12` (stereo not drawn), the IC50 was 3.52 µg/mL (≈ 9.49 µM) in data set [1]; greater than 11.1 µg/mL in the data set with Plasmodium falciparum K1; 0.392 µg/mL (≈ 1.06 µM) with Trypanosoma cruzi; 0.376 µg/mL (≈ 1.01 µM) in data set [2]; 3.6 µg/mL (≈ 9.71 µM) with Leishmania infantum. For the same molecule, the “% Inhibition” value in the data set on Schistosoma mansoni is reported as 0%; in the data set on Onchocerca lienalis, 66.7%; with Brugia malayi, 0%.

As to `CCS(=O)(=O)c1cccc(C(=O)Nc2nc3c(s2)CSc2ccccc2-3)c1`, the IC50 was 4 µg/mL (≈ 9.6 µM) in data set [1]; greater than 12.5 µg/mL in the data set with Plasmodium falciparum K1; 0.412 µg/mL (≈ 0.989 µM) with Trypanosoma cruzi; 0.395 µg/mL (≈ 0.948 µM) in data set [2]; 0.405 µg/mL (≈ 0.972 µM) in the data set with Leishmania infantum. The entries for the “% Inhibition” value in the data set with Schistosoma mansoni, in the data set with Onchocerca lienalis and in the data set with Brugia malayi were 75%, 46.7% and 0%, respectively.

`CC(C)Sc1ccc(C(=O)Nc2nc(-c3ccccn3)cs2)cc1`: the concentration for half-maximal inhibition (IC50) in data set [1] was 3.11 µg/mL (≈ 8.75 µM); in the data set with Plasmodium falciparum K1 it was 0.138 µg/mL (≈ 0.388 µM); with Trypanosoma cruzi, 0.368 µg/mL (≈ 1.04 µM); in data set [2], 0.341 µg/mL (≈ 0.959 µM); in the data set with Leishmania infantum, greater than 10.7 µg/mL. Further, the “% Inhibition” value amounted to 0% in the data set on Schistosoma mansoni, 86.7% in the data set with Onchocerca lienalis and 0% with Brugia malayi.

`COc1ccc(Nc2nc(Nc3ccccc3OC)nc(N3CCOCC3)n2)cc1`: the IC50 is 2.08 µg/mL (≈ 5.1 µM) in data set [1]; 1.19 µg/mL (≈ 2.91 µM) in the data set with Plasmodium falciparum K1; 3.98 µg/mL (≈ 9.74 µM) in the data set on Trypanosoma cruzi; 0.422 µg/mL (≈ 1.03 µM) in data set [2]; 4.32 µg/mL (≈ 10.6 µM) with Leishmania infantum. In addition, the “% Inhibition” value in the data set on Schistosoma mansoni, in the data set with Onchocerca lienalis and with Brugia malayi was 0% throughout.

Turning to `Cc1cccc(Nc2nc(Nc3ccc4c(c3)OCO4)nc(N3CCOCC3)n2)c1`, the 50% inhibitory concentration (IC50) in data set [1] turned out to be 1.82 µg/mL (≈ 4.49 µM); with Plasmodium falciparum K1, 1.06 µg/mL (≈ 2.62 µM); with Trypanosoma cruzi, 2.05 µg/mL (≈ 5.03 µM); in data set [2] it was 0.42 µg/mL (≈ 1.03 µM); in the data set on Leishmania infantum it was 4.3 µg/mL (≈ 10.6 µM). Also, the “% Inhibition” value with Schistosoma mansoni, in the data set with Onchocerca lienalis and in the data set with Brugia malayi was 0% throughout.

On to `COc1ccc(Cl)c2sc(N(CCCN(C)C)C(=O)c3ccc(Br)s3)nc12`, for which the IC50 in data set [1] is 6.71 µg/mL (≈ 13.7 µM); with Plasmodium falciparum K1 it was greater than 15.8 µg/mL; in the data set on Trypanosoma cruzi, 1.77 µg/mL (≈ 3.62 µM); in data set [2] it was 5.66 µg/mL (≈ 11.6 µM); in the data set with Leishmania infantum it was 0.51 µg/mL (≈ 1.04 µM). For the same molecule, the results for the “% Inhibition” value in the data set on Schistosoma mansoni, with Onchocerca lienalis and in the data set on Brugia malayi were 100%, 0% and 0%, respectively.
